Measurements published in ChEMBL document CHEMBL1221386, “Synthesis and pharmacological evaluation of 3-aryl-3-azolylpropan-1-amines as selective triple serotonin/norepinephrine/dopamine reuptake inhibitors” (Bioorg Med Chem Lett, 2010).

What was measured:
[1] = AUC (0 to infinity) in rat at 10 mg/kg, po; type: ADME, organism-based; design: dose 10 mg/kg, route oral, time infinity; conditions: plasma
[2] = target: T1, Muscarinic acetylcholine receptor M1 (Homo sapiens) (UniProt P11229); test: Inhibition of muscarinic M1 receptor at 10 uM
T1 sequence (whole entry): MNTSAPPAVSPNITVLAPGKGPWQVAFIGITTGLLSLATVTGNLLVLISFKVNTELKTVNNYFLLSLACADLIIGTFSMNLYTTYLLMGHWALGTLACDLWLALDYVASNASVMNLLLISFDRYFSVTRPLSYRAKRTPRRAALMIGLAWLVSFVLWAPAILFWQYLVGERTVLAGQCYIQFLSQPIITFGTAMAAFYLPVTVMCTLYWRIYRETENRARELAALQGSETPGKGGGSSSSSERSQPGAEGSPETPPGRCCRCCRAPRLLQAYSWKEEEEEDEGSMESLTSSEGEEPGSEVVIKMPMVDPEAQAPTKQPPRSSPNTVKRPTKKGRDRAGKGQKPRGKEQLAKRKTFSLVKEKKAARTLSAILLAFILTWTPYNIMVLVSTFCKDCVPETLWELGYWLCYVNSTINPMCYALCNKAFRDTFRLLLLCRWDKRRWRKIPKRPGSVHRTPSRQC

[3] = target: Cytochrome P450 2C19 (Homo sapiens, UniProt P33261); test: Inhibition of CYP2C19; type: ADME
[4] = system: Mus musculus; test: Anxiolytic activity in mouse assessed as inhibition of marble buried at 30 mg/kg, ip by marble burying test; type: functional; conditions: route intraperitoneal
[5] = target: Muscarinic acetylcholine receptor M3 (Homo sapiens) (UniProt P20309); test: Inhibition of muscarinic M3 receptor at 10 uM
[6] = target: Histamine H1 receptor (Homo sapiens) (UniProt P35367); test: Inhibition of histamine H1 receptor at 10 uM
[7] = AUC in rat at 10 mg/kg, iv; type: ADME, organism-based; design: dose 10 mg/kg, route intravenous; conditions: plasma
[8] = Cmax in rat at 10 mg/kg, iv; type: ADME, organism-based; design: dose 10 mg/kg, route intravenous; conditions: in vivo
[9] = Cmax in rat at 10 mg/kg, po; type: ADME, organism-based; design: dose 10 mg/kg, route oral; conditions: in vivo
[10] = system: Mus musculus; test: Antidepressant activity in po dosed mouse assessed as reduction of mobility time by forced swimming test; type: functional
Method in brief: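 Mouse forced swimming test with oral dosing. Read-out is immobility time, expressed as % reduction of immobility. Minimal effective dose is the lowest dose with p <0.05. ED50 is given with 95% confidence limits. Doses are in mg/kg.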

[11] = Inhibition of alpha1 adrenergic receptor at 10 uM
[12] = Half life in human liver microsomes; type: ADME, Microsome
Method in brief: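 Metabolic stability in human or rat liver microsomes. Half-lives measurable up to 60 min.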

[13] = target: T2, Cytochrome P450 1A2 (Homo sapiens, UniProt P05177); test: Inhibition of CYP1A2; type: ADME
T2 sequence (P05177 whole entry): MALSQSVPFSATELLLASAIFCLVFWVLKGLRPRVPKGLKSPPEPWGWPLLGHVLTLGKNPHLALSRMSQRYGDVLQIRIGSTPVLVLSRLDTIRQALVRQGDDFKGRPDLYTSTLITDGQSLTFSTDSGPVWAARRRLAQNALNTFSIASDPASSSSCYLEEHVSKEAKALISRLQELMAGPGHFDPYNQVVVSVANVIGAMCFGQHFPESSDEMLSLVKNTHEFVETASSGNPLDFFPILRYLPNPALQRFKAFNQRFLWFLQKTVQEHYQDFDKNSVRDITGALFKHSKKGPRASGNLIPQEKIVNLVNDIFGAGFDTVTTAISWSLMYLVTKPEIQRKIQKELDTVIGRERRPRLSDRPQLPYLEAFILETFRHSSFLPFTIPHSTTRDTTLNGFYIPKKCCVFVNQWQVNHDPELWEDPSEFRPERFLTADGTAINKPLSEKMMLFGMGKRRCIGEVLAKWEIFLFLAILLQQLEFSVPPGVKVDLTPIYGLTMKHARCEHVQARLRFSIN

Sequence of Histamine H1 receptor (Homo sapiens) (P35367 whole entry): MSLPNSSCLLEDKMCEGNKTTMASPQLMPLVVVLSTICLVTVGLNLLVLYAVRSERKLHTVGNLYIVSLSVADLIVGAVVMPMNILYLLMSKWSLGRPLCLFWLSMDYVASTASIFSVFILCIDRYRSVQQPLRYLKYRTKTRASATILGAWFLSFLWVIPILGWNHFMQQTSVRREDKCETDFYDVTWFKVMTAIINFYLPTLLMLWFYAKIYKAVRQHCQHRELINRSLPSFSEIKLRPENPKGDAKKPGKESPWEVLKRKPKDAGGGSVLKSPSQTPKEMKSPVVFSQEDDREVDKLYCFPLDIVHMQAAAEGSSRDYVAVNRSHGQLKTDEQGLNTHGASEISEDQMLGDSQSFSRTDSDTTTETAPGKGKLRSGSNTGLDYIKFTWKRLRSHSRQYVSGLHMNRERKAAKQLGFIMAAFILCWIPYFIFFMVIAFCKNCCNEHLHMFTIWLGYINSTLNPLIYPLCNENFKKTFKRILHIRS
Sequence of Cytochrome P450 2C19 (P33261 whole entry): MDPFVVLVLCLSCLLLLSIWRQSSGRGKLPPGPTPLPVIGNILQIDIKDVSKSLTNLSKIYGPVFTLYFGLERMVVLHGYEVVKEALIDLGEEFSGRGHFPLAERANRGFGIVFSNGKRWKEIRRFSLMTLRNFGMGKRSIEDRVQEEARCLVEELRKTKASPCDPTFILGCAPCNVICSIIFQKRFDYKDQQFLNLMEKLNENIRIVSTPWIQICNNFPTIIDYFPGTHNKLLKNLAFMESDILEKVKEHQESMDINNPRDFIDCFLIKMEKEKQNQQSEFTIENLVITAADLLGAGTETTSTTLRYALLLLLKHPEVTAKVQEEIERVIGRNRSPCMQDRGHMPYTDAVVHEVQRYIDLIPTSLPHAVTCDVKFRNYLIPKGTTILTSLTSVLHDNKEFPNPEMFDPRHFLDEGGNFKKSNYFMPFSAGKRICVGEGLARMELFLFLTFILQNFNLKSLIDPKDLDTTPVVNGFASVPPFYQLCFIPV
Sequence of Muscarinic acetylcholine receptor M3 (Homo sapiens) (P20309 whole entry, looked up): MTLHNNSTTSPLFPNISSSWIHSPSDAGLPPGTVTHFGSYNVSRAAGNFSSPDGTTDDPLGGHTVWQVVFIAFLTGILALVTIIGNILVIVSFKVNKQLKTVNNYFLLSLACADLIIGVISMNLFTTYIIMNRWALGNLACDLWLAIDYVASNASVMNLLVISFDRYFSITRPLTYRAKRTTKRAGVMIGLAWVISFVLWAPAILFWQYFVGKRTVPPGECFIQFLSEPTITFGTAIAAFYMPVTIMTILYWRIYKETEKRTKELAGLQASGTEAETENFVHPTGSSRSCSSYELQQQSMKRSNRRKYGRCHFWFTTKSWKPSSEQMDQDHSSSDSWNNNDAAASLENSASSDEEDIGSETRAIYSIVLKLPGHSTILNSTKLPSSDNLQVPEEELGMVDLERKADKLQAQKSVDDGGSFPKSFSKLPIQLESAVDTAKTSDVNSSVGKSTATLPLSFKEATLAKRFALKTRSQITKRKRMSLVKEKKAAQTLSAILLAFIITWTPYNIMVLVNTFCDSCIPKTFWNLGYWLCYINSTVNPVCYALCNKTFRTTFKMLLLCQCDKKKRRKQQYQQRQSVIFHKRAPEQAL

`CNCC[C@@H](c1ccc(Cl)c(Cl)c1)n1nnc(C)n1` showed an AUC(0-inf) [1] of 1790 ng·h/mL, an inhibition [2] of less than 20% and an IC50 [3] greater than 10 µM. For the same molecule, the inhibition in vivo at 30 mg/kg [4] was 94.4%, the inhibition [5] was less than 20% and the inhibition [6] was less than 20%. For the same molecule, the AUC [7] was 3830 ng·h/mL, the Cmax [8] was 3830 ng/mL and the Cmax [9] was 334 ng/mL. For the same molecule, the ED50 [10] was 22.2 mg/kg, the minimal effective dose ([10]; read-out: MED) was 10 mg/kg and the inhibition [11] was less than 20%. The half-life [12] was greater than 1 h and the IC50 [13] was greater than 10 µM.
